pIC50: −log10 of the molar value.
Experiments:
PC-12 [1] = experiment: Neuroprotection against H2O2-induced cell death in rat PC12 cells assessed as cell viability at 0.1 uM preincubated for 3 hrs followed by H2O2 stimulation measured after 2 hrs by MTT assay (reference value: 25.2 to 41.8%); format: functional; settings: read-out: Activity
PC-12 [2] = experiment: Neuroprotection against H2O2-induced cell death in rat PC12 cells assessed as cell viability at 1 uM preincubated for 3 hrs followed by H2O2 stimulation measured after 2 hrs by MTT assay (reference value: 25.2 to 41.8%); format: functional; settings: read-out: Activity
PC-12 [3] = experiment: Neuroprotection against H2O2-induced cell death in rat PC12 cells assessed as cell viability at 5 uM preincubated for 3 hrs followed by H2O2 stimulation measured after 2 hrs by MTT assay (reference value: 25.2 to 41.8%); format: functional; settings: read-out: Activity
PC-12 [4] = experiment: Neuroprotection against H2O2-induced cell death in rat PC12 cells assessed as cell viability at 10 uM preincubated for 3 hrs followed by H2O2 stimulation measured after 2 hrs by MTT assay (reference value: 25.2 to 41.8%); format: functional; settings: read-out: Activity
PC-12 [5] = experiment: Neuroprotection against H2O2-induced cell death in rat PC12 cells assessed as cell viability at 20 uM preincubated for 3 hrs followed by H2O2 stimulation measured after 2 hrs by MTT assay (reference value: 25.2 to 41.8%); format: functional; settings: read-out: Activity
PC-12 [6] = experiment: Neuroprotection against H2O2-induced cell death in rat PC12 cells assessed as cell viability at 50 uM preincubated for 3 hrs followed by H2O2 stimulation measured after 2 hrs by MTT assay (reference value: 25.2 to 41.8%); format: functional; settings: read-out: Activity
PC-12 [7] = experiment: Neuroprotection against H2O2-induced cell death in rat PC12 cells assessed as increase in cell viability preincubated for 3 hrs followed by H2O2 stimulation measured after 2 hrs by MTT assay; format: functional, cell-based
Acetylcholinesterase = Acetylcholinesterase (Electrophorus electricus, UniProt O42275); experiment: Inhibition of electric eel AChE using acetylthiocholine iodide as substrate pretreated for 5 mins followed by substrate addition by Ellman's method
Cholinesterase = Cholinesterase (Equus caballus, UniProt P81908); experiment: Inhibition of equine serum BuChE using butyrylthiocholine iodide as substrate pretreated for 5 mins followed by substrate addition by Ellman's method
How it was run: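 Ellman assay with horse serum BuChE (5 IU/mL) in 0.1 M phosphate buffer pH 8.0 with DTNB. Compound was preincubated with enzyme 5 min, then butyrylthiocholine iodide was added. Absorbance read at 412 nm. IC50 from a log concentration vs % inhibition curve; triplicate runs.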

[8] = Inhibition of soybean 15-LOX assessed as reduction in conversion of linoleic acid to 13-hydroperoxylinoleic acid by spectrophotometric method; parameters: species or system Glycine max
How it was run: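 Soybean lipoxygenase type 1-B (final 167 U/mL) with compound (DMSO stock diluted in 0.1 M phosphate buffer pH 8) and linoleic acid (134 mM in ethanol) at room temperature. Formation of 13-hydroperoxylinoleic acid followed spectrophotometrically at 234 nm.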

Cholinesterase, sequence (P81908 whole entry): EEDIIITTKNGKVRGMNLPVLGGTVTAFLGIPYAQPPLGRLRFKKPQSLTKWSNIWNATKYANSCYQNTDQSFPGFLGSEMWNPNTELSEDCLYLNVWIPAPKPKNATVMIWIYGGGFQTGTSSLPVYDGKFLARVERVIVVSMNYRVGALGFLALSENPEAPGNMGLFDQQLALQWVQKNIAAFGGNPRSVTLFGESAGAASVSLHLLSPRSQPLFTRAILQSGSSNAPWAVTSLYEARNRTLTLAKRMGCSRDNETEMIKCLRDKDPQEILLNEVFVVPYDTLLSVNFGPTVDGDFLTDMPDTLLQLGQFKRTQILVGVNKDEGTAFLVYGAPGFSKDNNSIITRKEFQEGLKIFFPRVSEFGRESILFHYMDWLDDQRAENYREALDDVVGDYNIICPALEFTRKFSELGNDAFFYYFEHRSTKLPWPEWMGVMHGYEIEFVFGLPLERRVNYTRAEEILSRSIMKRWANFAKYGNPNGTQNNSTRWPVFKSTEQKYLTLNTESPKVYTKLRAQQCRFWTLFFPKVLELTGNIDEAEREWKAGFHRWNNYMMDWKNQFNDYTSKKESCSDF
Acetylcholinesterase, sequence (O42275 whole entry): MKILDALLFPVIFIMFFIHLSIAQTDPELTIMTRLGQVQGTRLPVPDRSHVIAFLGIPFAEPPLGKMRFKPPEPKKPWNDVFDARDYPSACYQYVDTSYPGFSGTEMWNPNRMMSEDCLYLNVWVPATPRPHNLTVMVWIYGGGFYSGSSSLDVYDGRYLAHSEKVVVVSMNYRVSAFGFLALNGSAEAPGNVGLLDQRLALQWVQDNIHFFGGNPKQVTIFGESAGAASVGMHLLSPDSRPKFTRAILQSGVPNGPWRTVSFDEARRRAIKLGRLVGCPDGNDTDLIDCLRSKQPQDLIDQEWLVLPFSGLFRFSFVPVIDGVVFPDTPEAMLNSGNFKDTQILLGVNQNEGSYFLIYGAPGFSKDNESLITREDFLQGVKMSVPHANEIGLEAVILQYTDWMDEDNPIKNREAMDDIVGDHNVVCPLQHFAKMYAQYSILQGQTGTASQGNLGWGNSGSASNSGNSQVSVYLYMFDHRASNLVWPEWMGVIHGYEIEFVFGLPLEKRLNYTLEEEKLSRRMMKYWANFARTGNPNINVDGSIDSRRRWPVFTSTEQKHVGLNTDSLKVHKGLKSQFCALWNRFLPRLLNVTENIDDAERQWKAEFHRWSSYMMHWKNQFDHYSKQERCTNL

SMILES | viability at 0.1 µM (PC-12 [1]) [%] | viability at 1 µM (PC-12 [2]) [%] | viability at 5 µM (PC-12 [3]) [%] | viability at 10 µM (PC-12 [4]) [%] | viability at 20 µM (PC-12 [5]) [%] | viability at 50 µM (PC-12 [6]) [%] | Activity (PC-12 [7]) | pIC50 (Acetylcholinesterase) | pIC50 (Cholinesterase) | pIC50 [8]
O=C(CCCCC1CCSS1)NCc1cn(CCCCOc2ccc3cc(-c4ccc(Cl)c(Cl)c4)c(=O)oc3c2)nn1 (configuration not stated) | 39.6 | 49.3 | 53.2 | 58.9 | 62.9 | 69.5 | Dose-dependent effect | < 4.00 | 4.99 | < 4.00
O=C(CCCCC1CCSS1)NCc1cn(CCCOc2ccc3cc(-c4ccccc4)c(=O)oc3c2)nn1 (configuration not stated) | 33.9 | 31.9 | 29.8 | 29.1 | 27.2 | 23.1 |  | < 4.00 | < 4.00 | < 4.00
CCOC(=O)c1cc2ccc(OCCCn3cc(CNC(=O)CCCCC4CCSS4)nn3)cc2oc1=O (configuration not stated) | 28 | 28.3 | 32.4 | 36.1 | 42.1 | 49.2 | Dose-dependent effect | 4.26 | < 4.00 | < 4.00
O=C(CCCCC1CCSS1)NCc1cn(CCCCCOc2ccc3cc(-c4ccc(Cl)c(Cl)c4)c(=O)oc3c2)nn1 (configuration not stated) | 39.7 | 50.6 | 54.8 | 59.4 | 65.5 | 66.2 | Dose-dependent effect | < 4.00 | 5.11 | < 4.00
O=C(CCCCC1CCSS1)NCc1cn(CCCCCOc2ccc3cc(-c4ccc(Br)cc4)c(=O)oc3c2)nn1 (configuration not stated) | 41.8 | 43.7 | 45.7 | 48.4 | 52.3 | 53.6 | Dose-dependent effect | < 4.00 | < 4.00 | < 4.00
COc1ccc(-c2cc3ccc(OCCCCn4cc(CNC(=O)CCCCC5CCSS5)nn4)cc3oc2=O)cc1OC (configuration not stated) | 40.7 | 53 | 57.2 | 64 | 68.4 | 71.9 | Dose-dependent effect | < 4.00 | < 4.00 | < 4.00
CCOC(=O)c1cc2ccc(OCCCCCn3cc(CNC(=O)CCCCC4CCSS4)nn3)cc2oc1=O (configuration not stated) | 34.4 | 35.1 | 36.4 | 38.3 | 39.5 | 40.7 | Dose-dependent effect | 4.22 | < 4.00 | < 4.00
CC(=O)c1cc2ccc(OCCCCCn3cc(CNC(=O)CCCCC4CCSS4)nn3)cc2oc1=O (configuration not stated) | 28.9 | 27.4 | 22.2 | 20.8 | 20.7 | 18.2 |  | < 4.00 | < 4.00 | < 4.00
O=C(CCCCC1CCSS1)NCc1cn(CCCOc2ccc3cc(-c4ccc(Cl)c(Cl)c4)c(=O)oc3c2)nn1 (configuration not stated) | 38.1 | 42.4 | 44.7 | 49.6 | 51.2 | 54.8 | Dose-dependent effect | < 4.00 | 4.13 | < 4.00
COc1ccc(-c2cc3ccc(OCCCCn4cc(CNC(=O)CCCCC5CCSS5)nn4)cc3oc2=O)cc1 (configuration not stated) | 32.1 | 36.8 | 44.9 | 48.6 | 52.3 | 55.3 | Dose-dependent effect | < 4.00 | < 4.00 | < 4.00
CC(=O)c1cc2ccc(OCCCn3cc(CNC(=O)CCCCC4CCSS4)nn3)cc2oc1=O (configuration not stated) | 34.6 | 35.5 | 37.5 | 38 | 39.8 | 40.7 | Dose-dependent effect | 4.26 | < 4.00 | < 4.00
COc1ccc(-c2cc3ccc(OCCCn4cc(CNC(=O)CCCCC5CCSS5)nn4)cc3oc2=O)cc1 (configuration not stated) | 42 | 47.4 | 52.8 | 57.6 | 62 | 65.7 | Dose-dependent effect | 4.40 | < 4.00 | < 4.00
O=C(CCCCC1CCSS1)NCc1cn(CCCCCOc2ccc3ccc(=O)oc3c2)nn1 (configuration not stated) | 46.3 | 57.2 | 64.5 | 71.3 | 78.5 | 84.9 | Dose-dependent effect | 4.15 | < 4.00 | < 4.00
O=c1c(O)c(-c2ccc(O)c(O)c2)oc2cc(O)cc(O)c12 [QUERCETIN] | 36.2 | 40.7 | 47.3 | 53.7 | 56.9 | 58.8 |  |  |  | 
COc1ccc(-c2cc3ccc(OCCCCCn4cc(CNC(=O)CCCCC5CCSS5)nn4)cc3oc2=O)cc1OC (configuration not stated) | 38.5 | 42.2 | 46.9 | 50.5 | 51.9 | 55 | Dose-dependent effect | < 4.00 | < 4.00 | < 4.00
O=C(CCCCC1CCSS1)NCc1cn(CCCOc2ccc3cc(-c4ccc(Br)cc4)c(=O)oc3c2)nn1 (configuration not stated) | 39.5 | 42.8 | 57.3 | 63.3 | 69.1 | 74.7 | Dose-dependent effect | 4.33 | < 4.00 | < 4.00
O=C(CCCCC1CCSS1)NCc1cn(CCCOc2ccc3ccc(=O)oc3c2)nn1 (configuration not stated) | 37.8 | 37.2 | 39.2 | 40 | 42.2 | 43.5 | Dose-dependent effect | 4.18 | < 4.00 | < 4.00
O=C(CCCCC1CCSS1)NCc1cn(CCCCOc2ccc3cc(-c4ccc(Br)cc4)c(=O)oc3c2)nn1 (configuration not stated) | 34.2 | 37.4 | 40.5 | 42.6 | 45 | 47.6 | Dose-dependent effect | < 4.00 | < 4.00 | < 4.00
O=C(CCCCC1CCSS1)NCc1cn(CCCCOc2ccc3cc(-c4ccccc4)c(=O)oc3c2)nn1 (configuration not stated) | 38.6 | 34.8 | 32.8 | 30.5 | 26 | 20.5 |  | < 4.00 | < 4.00 | < 4.00
O=C(CCCCC1CCSS1)NCc1cn(CCCCOc2ccc3ccc(=O)oc3c2)nn1 (configuration not stated) | 40.5 | 45.9 | 52.8 | 65.1 | 69.8 | 75.8 | Dose-dependent effect | 4.18 | < 4.00 | < 4.00
Cc1cc(=O)oc2cc(OCCCCCn3cc(CNC(=O)CCCCC4CCSS4)nn3)ccc12 (configuration not stated) | 45.6 | 56.5 | 61 | 66.3 | 70.3 | 73.7 | Dose-dependent effect | < 4.00 | < 4.00 | < 4.00
O=C(CCCCC1CCSS1)NCc1cn(CCCCCOc2ccc3cc(-c4ccccc4)c(=O)oc3c2)nn1 (configuration not stated) | 35.5 | 30.7 | 28 | 26.3 | 20.7 | 17.7 |  | < 4.00 | < 4.00 | < 4.00

Source: ChEMBL document CHEMBL4152262, “Design, synthesis and evaluation of novel multi-target-directed ligands for treatment of Alzheimer's disease based on coumarin and lipoic acid scaffolds” (Eur J Med Chem, 2018)
